# Measurements from PubChem BioAssay AID588717 (Southern Research Specialized Biocontainment Screening …, 2011).
# Records with an inconclusive call do not appear. The source made the active and inactive calls.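 The calls were made as follows: active = viability below 80% at one or more tested concentrations; inconclusive = replicate runs disagree on the 80% viability cutoff; inactive = viability above 80% at every tested concentration.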
# Assays:
# [1] = Vero E6 cell cytotoxicity, dose response, cytotoxicity control for P. falciparum PFM1AAP inhibitor project, M1 aminopeptidase campaign (AID 588717); conditions: Vero E6 viability, CellTiter-Glo luminescence, 72 h; at 50 µM (top of the series)
# Method in brief: (§1)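 System: Vero E6 cells / Quantity: 3000 cells/well / Medium: E-MEM plus 10% FBS / Dosing: compound series of 10 points in 2-fold steps / Schedule: 72 h compound exposure at 37 °C, 5% CO2 / Technique: CellTiter-Glo luminescence / Read-out: % viability vs vehicle, CC50 from curve fit / Controls: DMSO vehicle wells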
# [2] = system: Vero E6 viability, CellTiter-Glo luminescence, 72 h; experiment: as above
# Method in brief: as §1
Compound,viability [1],CC50 [2] [µM]
COc1cccc(-c2ccc(S(=O)(=O)N3CCC(C(=O)NCc4ccc5c(c4)OCO5)CC3)s2)c1,83.4% (inactive),
CC[C@H](C)[C@H](NC(=O)c1ccc([N+](=O)[O-])cc1)C(=O)NCc1ccccc1,88.9% (inactive),
CC[C@H](C)[C@H](NS(=O)(=O)c1ccc(Br)s1)C(=O)NCc1ccc(F)cc1,97% (inactive),
COc1ccc(-c2ccc(S(=O)(=O)N3CCC(C(=O)NCc4ccc5c(c4)OCO5)CC3)s2)cc1,84.2% (inactive),
CC[C@H](C)[C@H](NS(=O)(=O)c1cccs1)C(=O)NCc1ccc(F)cc1,95.5% (inactive),
CC[C@H](C)[C@H](NC(=O)c1ccc([N+](=O)[O-])cc1)C(=O)NCc1ccc(C(F)(F)F)cc1,92.2% (inactive),
CC[C@H](C)[C@H](NS(=O)(=O)c1ccc(Br)s1)C(=O)NCc1ccc(C(F)(F)F)cc1,,28.7
CC[C@H](C)[C@H](NS(=O)(=O)c1ccc(Br)s1)C(=O)O,104% (inactive),
